Experimental findings from ChEMBL document CHEMBL4765412, “(±)-trans-2-phenyl-2,3-dihydrobenzofurans as leishmanicidal agents: Synthesis, in vitro evaluation and SAR analysis” (Eur J Med Chem, 2020) are described below.

One may read the IC50 as the concentration that gives 50% inhibition.

In one data set the test system is Leishmania donovani. In words: Antileishmanial activity against Leishmania donovani MHOM/ET/67/L82 amastigotes assessed as growth inhibition incubated for 70 hrs by resazurin based inverted microscopic analysis. Format: functional, organism-based. As to conditions: Leishmania donovani, MHOM/ET/67/L82, 70 h. The method in brief:
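Axenic L. donovani amastigotes (MHOM/ET/67/L82); racemates tested unless stated; miltefosine as positive control. Some values come from a separate run and were rescaled by that run's relative miltefosine IC50.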
(Resazurin is reduced to fluorescent resorufin, in cell work by metabolically active cells.)

The test system of a further data set is L6. Nature of the data set: Cytotoxicity against rat L6 cells assessed as reduction in cell viability incubated for 70 hrs by resazurin staining based inverted microscopic analysis. As to conditions: L6, 70 h. The method in brief: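 Rat L-6 skeletal myoblast line; racemates tested unless stated.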
The nature of data set [1]: Selectivity index, ratio of IC50 for cytotoxicity against rat L6 cells to IC50 for antileishmanial activity against Leishmania donovani MHOM/ET/67/L82 amastigotes. In kind it is toxicity, cell-based. As to conditions: read-out: Ratio IC50.
Data set [2] can be described thus: Metabolic stability in mouse liver microsomes assessed as metabolite formation by ester hydrolysis at 100 umol/L incubated for 90 mins in absence of UDPGA by LC-MS analysis. The following applies: 1.5 h, 100 µM. A general note: Microsomes from liver hold many membrane-bound enzymes, among them those of drug oxidation.
Data set [3] in a line: Metabolic stability in mouse liver microsomes assessed as metabolite formation by glucuronidation at 100 umol/L incubated for 90 mins in presence of UDPGA by LC-MS analysis. The following applies: 1.5 h, 100 µM.

As for `C[C@H]1c2cc(/C=C/C(=O)O)ccc2O[C@@H]1c1ccc(O)cc1` (racemic), the IC50 turned out to be 5.64 µM in the data set on Leishmania donovani and 73.9 µM with L6. In addition, in data set [1], the selectivity ratio came out at 13.1.
In the same order, the values of `COc1cc([C@H]2Oc3ccc(Br)cc3[C@@H]2CO)c(Br)cc1O` (racemic) are 10.7 µM, 40.6 µM and 3.8.
Turning to `COc1cc(Br)c([C@H]2Oc3ccc(Br)cc3[C@@H]2CO)cc1OC` (racemic), the IC50 turned out to be 11.4 µM in the data set with Leishmania donovani and 21 µM in the data set with L6. For the same compound, the selectivity ratio in data set [1] was 1.8.
In the same order, the values of `COc1cc([C@H]2Oc3ccc(Cl)cc3[C@@H]2C)cc(Cl)c1O` (racemic) are 13.4 µM, 64.2 µM and 4.8.
The corresponding values for `COc1ccc([C@H]2Oc3ccc(/C=C/C(=O)OC(C)(C)C)cc3[C@@H]2CO)cc1OC` (racemic) are 10.7 µM, 22.9 µM and 2.1.
On to `COc1cc([C@H]2Oc3ccc(Br)cc3[C@@H]2CO)cc(Br)c1O` (racemic), for which the half-inhibitory concentration (IC50) came to 12.1 µM with Leishmania donovani and 45.4 µM with L6. Besides, in data set [1], the selectivity ratio was determined as 3.8.
For the compound `COc1cc([C@H]2Oc3ccc(Br)cc3[C@@H]2C)c(Br)cc1O` (racemic), the figures for the IC50 in the data set with Leishmania donovani and in the data set on L6 were 15 µM and 18.2 µM, respectively. Besides, the selectivity ratio in data set [1] came to 1.2.
With `C[C@H]1c2cc(Br)ccc2O[C@@H]1c1ccc(O)cc1` (racemic), the IC50 with Leishmania donovani was found to be 32.5 µM; in the data set with L6 it was 56.6 µM. Also, the selectivity ratio in data set [1] is 1.7.
Take `CC(=O)Oc1ccc([C@H]2Oc3ccc(/C=C/C(=O)OC(C)(C)C)cc3[C@@H]2C(=O)OC(C)(C)C)cc1` (racemic): the IC50 was 2.06 µM in the data set with Leishmania donovani and 11.8 µM in the data set with L6. In data set [1], the selectivity ratio was determined as 5.7.
With `CC(C)(C)OC(=O)/C=C/c1ccc2c(c1)[C@H](CO)[C@@H](c1ccc(O)cc1)O2` (racemic), the figures for the IC50 in the data set on Leishmania donovani and in the data set on L6 were 17.1 µM and 33.8 µM, respectively. In addition, the selectivity ratio in data set [1] was found to be 2.
In the same order, the values of `OC[C@H]1c2cc(-c3ccc(O)cc3)ccc2O[C@@H]1c1ccc(O)cc1` (racemic) are 16.5 µM, 44.5 µM and 2.7.
The corresponding values for `COc1cc([C@H]2Oc3ccccc3[C@@H]2C)cc(I)c1O` (racemic) are 13.4 µM, 46.9 µM and 3.5.
The corresponding values for `OC[C@H]1c2cc(Br)ccc2O[C@@H]1c1ccc(O)c(O)c1` (racemic) are 17.8 µM, 3.93 µM and 0.2.
For `COc1cc([C@H]2Oc3ccc(Cl)cc3[C@@H]2C)ccc1O` (racemic), the IC50 with Leishmania donovani was 16.1 µM; in the data set with L6 it was 55.4 µM. Also, the selectivity ratio in data set [1] worked out at 3.4.
Regarding `OC[C@H]1c2ccccc2O[C@@H]1c1ccc(O)c(Br)c1` (racemic), the IC50 in the data set on Leishmania donovani was 43.8 µM; with L6, 115 µM. Further, in data set [1], the selectivity ratio is 2.6.
Consider `COc1ccc([C@H]2Oc3ccc(Br)cc3[C@@H]2C)cc1Br` (racemic), for which the IC50 in the data set on Leishmania donovani is 29.7 µM; in the data set with L6 it was 39.7 µM. Moreover, in data set [1], the selectivity ratio is 1.3.
For `OC[C@H]1c2cc(Br)ccc2O[C@@H]1c1ccc(O)c(Br)c1` (racemic), the IC50 in the data set on Leishmania donovani worked out at 21.8 µM; in the data set with L6, 64.8 µM. Besides, the selectivity ratio in data set [1] turned out to be 3.
For `COc1cc([C@H]2Oc3ccc(Br)cc3[C@@H]2C)cc(Br)c1O` (racemic), the values for the IC50 in the data set on Leishmania donovani and in the data set on L6 were 17.2 µM and 44.8 µM, respectively. For the same compound, the selectivity ratio in data set [1] worked out at 2.6.
For the compound `CC(C)OC(=O)/C=C/c1cc(O)c2c(c1)[C@H](C(=O)OC(C)C)[C@@H](c1ccc(O)c(O)c1)O2` (racemic), the IC50 in the data set on Leishmania donovani came to 0.54 µM; in the data set with L6, 10.2 µM. For the same compound, the selectivity ratio in data set [1] was found to be 18.9. Besides, the Drug metabolism result in data set [2] and in data set [3] was “Metabolite_Detected” throughout.
In the case of `OC[C@H]1c2cc(-c3cccnc3F)ccc2O[C@@H]1c1ccc(O)cc1` (racemic), the IC50 with Leishmania donovani was determined as 18.8 µM; in the data set on L6 it was 52.4 µM. Further, the selectivity ratio in data set [1] was 2.8.
As for `COc1ccc([C@H]2Oc3ccc(/C=C/C(=O)OC(C)(C)C)cc3[C@@H]2C)cc1` (racemic), the IC50 with Leishmania donovani was determined as 4.01 µM; with L6, 40.1 µM. In data set [1], the selectivity ratio was found to be 10.
As to `Cc1ccc(-c2ccc3c(c2)[C@H](CO)[C@@H](c2ccc(O)cc2)O3)s1` (racemic), the figures for the concentration for half-maximal inhibition (IC50) in the data set on Leishmania donovani and in the data set on L6 were 16.1 µM and 15.8 µM, respectively. The selectivity ratio in data set [1] came to 1.
In the same order, the values of `COc1ccc([C@H]2Oc3ccc(/C=C/C(=O)OC(C)(C)C)cc3[C@@H]2CF)cc1OC` (racemic) are 13 µM, 34 µM and 2.6.
Turning to `O=S(=O)(OC[C@H]1c2ccccc2O[C@@H]1c1ccc(OS(=O)(=O)c2ccccn2)cc1)c1ccccn1` (racemic), the IC50 is 6.31 µM with Leishmania donovani and 189 µM in the data set with L6. The selectivity ratio in data set [1] was found to be 29.9.
Take `O=Cc1ccc(-c2ccc3c(c2)[C@H](CO)[C@@H](c2ccc(O)cc2)O3)cc1` (racemic): the IC50 stood at 37.7 µM in the data set with Leishmania donovani and 55.9 µM in the data set on L6. Moreover, the selectivity ratio in data set [1] came out at 1.5.
In the same order, the values of `CC(C)(C)OC(=O)/C=C/c1ccc2c(c1)[C@H](C(=O)OC(C)(C)C)[C@@H](c1ccc(OC(C)(C)C)cc1)O2` (racemic) are 13.1 µM, 202 µM and 15.5.
Consider `OC[C@H]1c2ccccc2O[C@@H]1c1cc(Br)c(O)c(Br)c1` (racemic), for which the IC50 in the data set with Leishmania donovani turned out to be 10.1 µM; with L6 it was 109 µM. Moreover, in data set [1], the selectivity ratio came out at 10.8.
Turning to `C/C=C/c1cc(OC)c2c(c1)[C@H](C)[C@@H](c1ccc(O)c(OC)c1)O2` (racemic) [LICARIN A], the concentration for half-maximal inhibition (IC50) amounted to 6.45 µM in the data set on Leishmania donovani and 6.21 µM in the data set on L6. Also, in data set [1], the selectivity ratio came out at 1.
